The source made the active and inactive calls.

We go through 14 compounds from ChEMBL document CHEMBL2434899, “Peripherally selective diphenyl purine antagonist of the CB1 receptor” (J Med Chem, 2013).

The species entered for one series is Homo sapiens. Kind of series: Selectivity ratio of Ki for CB2 receptor (unknown origin) to Ki for human CB1 receptor.
Another series has as its target Cannabinoid receptor 2 (Homo sapiens, UniProt P34972). As to the kind of experiment: Displacement of [3H]CP55940 from CB2 receptor (unknown origin) expressed in CHO-K1 cells. The format is cell-based.
Series [1] concerns the target T1, Cannabinoid receptor 1 (Homo sapiens, UniProt P21554). As to the kind of experiment: Displacement of [3H]CP55940 from human CB1 receptor expressed in CHO-K1 cells. In kind it is cell-based.
In series [2] the target is T1, Cannabinoid receptor 1. Kind of series: Antagonist activity at human CB1 receptor expressed in CHO-K1 cells by intracellular Ca2+ mobilization assay in presence of CP55940. In kind it is functional, cell-based. Summed up: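 CHO-K1 cells co-expressing human CB1 and Gαq16; intracellular calcium flux read with fluorescent dye on a 96-well plate reader. Rightward shift of the CP55940 concentration-response curve gives Ke = [ligand]/(DR−1), DR being the CP55940 EC50 ratio with versus without test agent. Averages of 3–6 measurements.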

The test system of series [3] is Mus musculus. As to the kind of experiment: Antagonist activity at CB1 receptor in ICR mouse assessed as catelepsy at 10 mg/kg, po after 30 mins. In kind it is functional, organism-based. Details: dose 10 mg/kg. A digest of the protocol: (§1)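 Adult ICR mice given vehicle or 10 mg/kg oral gavage, then vehicle or 30 mg/kg Δ9-THC i.v. by tail vein 30 min later. Rectal temperature was taken before injection and at 30 min after it, reported as change (°C). At 40 min, time motionless on an elevated ring over 5 min was recorded as % immobility. 5–6 mice per group; factorial ANOVA with Tukey post hoc.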

In series [4] the test system is Mus musculus. As to the kind of experiment: Antagonist activity at CB1 receptor in ICR mouse assessed as rectal temperature at 10 mg/kg, po after 30 mins relative to control. In kind it is functional, organism-based. Details: dose 10 mg/kg. A digest of the protocol: as §1
Series [5] relates to Mus musculus. Kind of series: Antagonist activity at CB1 receptor in ICR mouse assessed as latency period at 10 mg/kg, po after 30 mins by warm water tail withdrawal assay. In kind it is functional, organism-based. Details: dose 10 mg/kg. Summed up:
(§2)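 ICR mice had baseline tail-withdrawal latency measured in a 55 °C water bath, then received oral vehicle or 10 mg/kg by gavage, followed 30 min later by i.v. vehicle or 30 mg/kg Δ9-THC. Latency was retested 20 min post-injection with a 10 s cutoff, expressed as %MPE = [(test−control)/(10−control)]×100. 5–6 mice per group; factorial ANOVA with Tukey post hoc.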

For series [6], the system named is Mus musculus. Kind of series: Antagonist activity at CB1 receptor in ICR mouse assessed as suppression of spontaneous activity at 10 mg/kg, po after 30 mins. The format is functional, organism-based. Details: dose 10 mg/kg. Summed up: (§3)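 ICR mice were gavaged with vehicle or 10 mg/kg, then injected i.v. in the tail vein 30 min later with vehicle or 30 mg/kg Δ9-THC. After 5 min each mouse was placed in an activity chamber for 10 min; horizontal movement was counted as total infrared photobeam interruptions. 5–6 mice per group; factorial ANOVA with Tukey post hoc.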

The test system of series [7] is Mus musculus. Kind of series: Reversal of delta9-THC-mediated suppression of catelepsy in ICR mouse at 10 mg/kg, po administered 30 mins prior to delta9-THC challenge measured after 40 mins. The format is functional, organism-based. Details: dose 10 mg/kg. Summed up: as §1
For series [8], the system named is Mus musculus. As to the kind of experiment: Reversal of delta9-THC-mediated suppression of hypothermia in ICR mouse assessed as rectal temperature at 10 mg/kg, po administered 30 mins prior to delta9-THC challenge measured after 30 mins relative to control. In kind it is functional, organism-based. Details: dose 10 mg/kg. Summed up: as §1
Series [9] concerns Mus musculus. Kind of series: Reversal of delta9-THC-mediated suppression of antinociceptive activity in ICR mouse assessed as latency period at 10 mg/kg, po administered 30 mins prior to delta9-THC challenge measured after 20 mins by warm water tail withdrawal assay. In kind it is functional, organism-based. Details: dose 10 mg/kg. Summed up: as §2
The subject of series [10] is Mus musculus. As to the kind of experiment: Reversal of delta9-THC-mediated suppression of spontaneous activity in ICR mouse at 10 mg/kg, po administered 30 mins prior to delta9-THC challenge measured after 5 mins. Details: dose 10 mg/kg. The format is functional, organism-based. Summed up: as §3
Series [11] deals with Nucleic Acid. As to the kind of experiment: Ratio of drug uptake from brain to plasma in Sprague-Dawley rat at 10 mg/kg, po after 24 hrs by LC-MS analysis. The format is ADME, organism-based. Details: dose 10 mg/kg, route oral. Summed up:
(§4)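 Male Sprague Dawley rats, 9 weeks old, given 10 mg/kg orally by gavage in corn oil; 3 rats per time point. Un-perfused brain and plasma taken at 1, 2, 4, 8 and 24 h. Plasma, or brain homogenized in ethanol:water, was precipitated with acetonitrile, centrifuged 9000 g for 5 min and analysed by LC-MS/MS (MRM, C18 column).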

In series [12] the test system is Nucleic Acid. Kind of series: Ratio of drug uptake from brain to plasma in Sprague-Dawley rat at 10 mg/kg, po after 8 hrs by LC-MS analysis. In kind it is ADME, organism-based. Details: dose 10 mg/kg, route oral. Summed up: as §4
In series [13] the test system is Nucleic Acid. Kind of series: Ratio of drug uptake from brain to plasma in Sprague-Dawley rat at 10 mg/kg, po after 2 hrs by LC-MS analysis. In kind it is ADME, organism-based. Details: dose 10 mg/kg, route oral. A digest of the protocol:
as §4

Series [14] concerns Nucleic Acid. As to the kind of experiment: Ratio of drug uptake from brain to plasma in Sprague-Dawley rat at 10 mg/kg, po after 4 hrs by LC-MS analysis. Details: dose 10 mg/kg, route oral. The format is ADME, organism-based. A digest of the protocol:
as §4

Series [15] can be described thus: Drug uptake in brain of Sprague-Dawley rat at 10 mg/kg, po after 24 hrs by LC-MS analysis. The format is ADME, organism-based. Details: dose 10 mg/kg, route oral. As to conditions: read-out: Drug uptake. A digest of the protocol:
as §4

Series [16] in a line: Drug uptake in brain of Sprague-Dawley rat at 10 mg/kg, po after 8 hrs by LC-MS analysis. Details: dose 10 mg/kg, route oral. The format is ADME, organism-based. As to conditions: read-out: Drug uptake. Summed up: as §4
Series [17] can be described thus: Drug uptake in brain of Sprague-Dawley rat at 10 mg/kg, po after 4 hrs by LC-MS analysis. In kind it is ADME, organism-based. Details: dose 10 mg/kg, route oral. As to conditions: read-out: Drug uptake. A digest of the protocol:
as §4

The nature of series [18]: Drug uptake in brain of Sprague-Dawley rat at 10 mg/kg, po after 2 hrs by LC-MS analysis. In kind it is ADME, organism-based. As to conditions: read-out: Drug uptake. Details: dose 10 mg/kg, route oral. Summed up: as §4
Series [19] is described as follows: Drug uptake in brain of Sprague-Dawley rat at 10 mg/kg, po after 1 hr by LC-MS analysis. As to conditions: read-out: Drug uptake. Details: dose 10 mg/kg, route oral. The format is ADME, organism-based. A digest of the protocol:
as §4

For series [20], the system named is Nucleic Acid. As to the kind of experiment: Ratio of drug uptake from brain to plasma in Sprague-Dawley rat at 10 mg/kg, po after 1 hr by LC-MS analysis. In kind it is ADME, organism-based. Details: dose 10 mg/kg, route oral. A digest of the protocol: as §4
A short description of series [21]: Plasma concentration in Sprague-Dawley rat at 10 mg/kg, po after 8 hrs by LC-MS analysis. In kind it is ADME, organism-based. Details: dose 10 mg/kg, route oral. A digest of the protocol: as §4
Series [22] can be described thus: Plasma concentration in Sprague-Dawley rat at 10 mg/kg, po after 4 hrs by LC-MS analysis. In kind it is ADME, organism-based. Details: dose 10 mg/kg, route oral. Summed up: as §4
Series [23] in a line: Plasma concentration in Sprague-Dawley rat at 10 mg/kg, po after 2 hrs by LC-MS analysis. In kind it is ADME, organism-based. Details: dose 10 mg/kg, route oral. Summed up:
as §4

Series [24] in a line: Plasma concentration in Sprague-Dawley rat at 10 mg/kg, po after 1 hr by LC-MS analysis. In kind it is ADME, organism-based. Details: dose 10 mg/kg, route oral. A digest of the protocol:
as §4

Series [25] in a line: Plasma concentration in Sprague-Dawley rat at 10 mg/kg, po after 24 hrs by LC-MS analysis. The format is ADME, organism-based. Details: dose 10 mg/kg, route oral. Summed up: as §4

T1 sequence (P21554 whole entry): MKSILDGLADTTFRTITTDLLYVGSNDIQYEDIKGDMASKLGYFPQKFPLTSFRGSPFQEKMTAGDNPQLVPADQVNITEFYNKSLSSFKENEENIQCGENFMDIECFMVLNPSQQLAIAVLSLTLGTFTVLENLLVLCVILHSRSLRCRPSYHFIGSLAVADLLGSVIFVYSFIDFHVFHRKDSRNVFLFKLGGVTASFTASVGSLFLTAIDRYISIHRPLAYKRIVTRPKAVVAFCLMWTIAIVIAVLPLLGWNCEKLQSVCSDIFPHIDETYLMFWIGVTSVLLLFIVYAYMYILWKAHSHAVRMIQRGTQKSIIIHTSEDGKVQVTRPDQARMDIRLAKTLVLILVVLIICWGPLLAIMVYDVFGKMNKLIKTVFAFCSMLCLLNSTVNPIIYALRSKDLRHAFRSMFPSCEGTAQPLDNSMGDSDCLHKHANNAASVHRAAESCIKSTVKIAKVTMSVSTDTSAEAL
Chain of Cannabinoid receptor 2 (P34972 whole entry): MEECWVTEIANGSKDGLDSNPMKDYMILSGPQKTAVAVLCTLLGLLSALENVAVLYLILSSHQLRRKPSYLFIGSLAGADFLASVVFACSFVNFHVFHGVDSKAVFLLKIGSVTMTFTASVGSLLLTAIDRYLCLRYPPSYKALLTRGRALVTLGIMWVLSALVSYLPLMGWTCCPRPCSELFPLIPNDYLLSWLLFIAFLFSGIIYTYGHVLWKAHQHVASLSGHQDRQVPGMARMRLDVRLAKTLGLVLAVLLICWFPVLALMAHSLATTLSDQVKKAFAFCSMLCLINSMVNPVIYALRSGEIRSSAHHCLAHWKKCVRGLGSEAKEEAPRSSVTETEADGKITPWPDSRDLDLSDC

As for `O=C(NC1CCN(c2ncnc3c2nc(-c2ccccc2Cl)n3-c2ccc(Cl)cc2)CC1)C1CCCCC1`, the Ratio Ki in the series filed under Homo sapiens was 249. Moreover, the results for the Ki at Cannabinoid receptor 2 and at Cannabinoid receptor 1 [1] were 0.835 µM and 0.00335 µM, respectively. Moreover, the Ke on Cannabinoid receptor 1 [2] was 3.3 nM.
The like results for `CC(C)CCC(=O)NC1CCN(c2ncnc3c2nc(-c2ccccc2Cl)n3-c2ccc(Cl)cc2)CC1` were, in that order, 81, 0.215 µM, 0.00267 µM and 7.4 nM.
In the case of `O=C(NC1CCN(c2ncnc3c2nc(-c2ccccc2Cl)n3-c2ccc(Cl)cc2)CC1)C1CCCC1`, the Ratio Ki in the series listed under Homo sapiens was 39. Further, the figures for the Ki at Cannabinoid receptor 2 and at Cannabinoid receptor 1 [1] were 0.0602 µM and 0.00154 µM, respectively. The Ke on Cannabinoid receptor 1 [2] is 0.89 nM.
As to `CCCCC(=O)NC1CCN(c2ncnc3c2nc(-c2ccccc2Cl)n3-c2ccc(Cl)cc2)CC1`, the outcome with Mus musculus [3], in the series on Mus musculus [4], in the series on Mus musculus [5], with Mus musculus [6], in the series on Mus musculus [7] and in the series on Mus musculus [8] was inactive. In addition, the outcome with Mus musculus [9] and in the series on Mus musculus [10] was inactive. Moreover, the BPR stood at 0.01 with Nucleic Acid [11]; 0.03 in the series on Nucleic Acid [12]; 0.04 with Nucleic Acid [13]; 0.07 in the series on Nucleic Acid [14]; 0.03 in the series on Nucleic Acid [20]. Besides, the concentration at 24 h is 0.00535 µg/mL in series [15] and 0.438 µg/mL in series [25]. The concentration at 8 h in series [16] came to 0.0625 µg/mL; in series [21], 1.97 µg/mL. Further, the concentration at 4 h in series [17] worked out at 0.103 µg/mL; in series [22], 1.56 µg/mL. Besides, the concentration at 2 h stood at 0.0715 µg/mL in series [18] and 1.75 µg/mL in series [23]. The concentration at 1 h in [19] is 0.0243 µg/mL; in series [24], 0.73 µg/mL. Besides, the Ratio Ki in the series filed under Homo sapiens was found to be 54. The Ki at Cannabinoid receptor 2 amounted to 1.05 µM; on Cannabinoid receptor 1 [1], 0.0195 µM. In addition, the Ke at Cannabinoid receptor 1 [2] came out at 4.9 nM.
As for `CC(C)CC(=O)NC1CCN(c2ncnc3c2nc(-c2ccccc2Cl)n3-c2ccc(Cl)cc2)CC1`, the Ratio Ki in the series listed under Homo sapiens came to 22. Also, the Ki was found to be 0.0895 µM at Cannabinoid receptor 2 and 0.00401 µM at Cannabinoid receptor 1 [1]. The Ke on Cannabinoid receptor 1 [2] came out at 5.4 nM.
Regarding `O=S(=O)(NC1CCN(c2ncnc3c2nc(-c2ccccc2Cl)n3-c2ccc(Cl)cc2)CC1)C(F)(F)F`, in the series filed under Homo sapiens, the Ratio Ki is 738. Moreover, the Ki was 4.5 µM at Cannabinoid receptor 2 and 0.0061 µM at Cannabinoid receptor 1 [1]. Also, the Ke at Cannabinoid receptor 1 [2] was found to be 1.05 nM.
In the case of `O=C(NC1CCN(c2ncnc3c2nc(-c2ccccc2Cl)n3-c2ccc(Cl)cc2)CC1)Oc1ccccc1`, the inhibitory constant (Ki) on Cannabinoid receptor 2 is 10.6 µM; on Cannabinoid receptor 1 [1], 0.00255 µM.
Consider `O=C(CC1CCCC1)NC1CCN(c2ncnc3c2nc(-c2ccccc2Cl)n3-c2ccc(Cl)cc2)CC1`, for which, in the series filed under Homo sapiens, the Ratio Ki was 282. For the same compound, the Ki at Cannabinoid receptor 2 amounted to 0.569 µM; on Cannabinoid receptor 1 [1], 0.00202 µM. The Ke on Cannabinoid receptor 1 [2] was determined as 2.9 nM.
As to `O=C(CCN1CCCCC1)NC1CCN(c2ncnc3c2nc(-c2ccccc2Cl)n3-c2ccc(Cl)cc2)CC1`, the Ke at Cannabinoid receptor 1 [2] stood at 789 nM.
With `O=C(CC1CCCCC1)NC1CCN(c2ncnc3c2nc(-c2ccccc2Cl)n3-c2ccc(Cl)cc2)CC1`, the inhibitory constant (Ki) is 2.36 µM at Cannabinoid receptor 2 and 0.00193 µM at Cannabinoid receptor 1 [1]. Further, on Cannabinoid receptor 1 [2], the Ke came to 2.1 nM.
`NS(=O)(=O)NC1CCN(c2ncnc3c2nc(-c2ccccc2Cl)n3-c2ccc(Cl)cc2)CC1`: at Cannabinoid receptor 1 [2], the Ke stood at 2770 nM.
On to `COC(=O)NC1CCN(c2ncnc3c2nc(-c2ccccc2Cl)n3-c2ccc(Cl)cc2)CC1`, for which, at Cannabinoid receptor 1 [2], the Ke is 17 nM.
Consider `CN(C)CC(=O)NC1CCN(c2ncnc3c2nc(-c2ccccc2Cl)n3-c2ccc(Cl)cc2)CC1`, for which the Ke at Cannabinoid receptor 1 [2] amounted to 140 nM.
As for `CCOC(=O)NC1CCN(c2ncnc3c2nc(-c2ccccc2Cl)n3-c2ccc(Cl)cc2)CC1`, the Ratio Ki in the series filed under Homo sapiens came to 119. Further, the Ki on Cannabinoid receptor 2 amounted to 0.426 µM; at Cannabinoid receptor 1 [1] it was 0.00357 µM. For the same compound, the Ke at Cannabinoid receptor 1 [2] amounted to 2.3 nM.
